Drawing on ChEMBL document CHEMBL3994636, “New tools in nucleoside toolbox of tick-borne encephalitis virus reproduction inhibitors” (Bioorg Med Chem Lett, 2017), this text covers EC50, inhibition and CC50 for 32 compounds.

Broadly, the EC50 is the concentration giving half of the maximal effect. Broadly, the inhibition is the drop in the measured response relative to a control, in per cent. Broadly, the CC50 is the concentration giving 50% cytotoxicity. High values mean better tolerance by the cells, low ones harm at low concentration.

The subject of data set [1] is Tick-borne encephalitis virus. In words: Antiviral activity against […] Absettarov infected in PEK cells assessed as inhibition of viral reproduction preincubated with virus for 1 hr followed by addition to PEK cells measured after 1 hr by gentian violet staining based plaque reduction assay. The class given is functional, cell-based. For orientation: Plaques are areas of infected cells; plaque reduction assays count them against a control.

For data set [2], the system named is Tick-borne encephalitis virus. In words: Antiviral activity against […] Absettarov infected in PEK cells assessed as inhibition of viral reproduction at 50 uM preincubated with virus for 1 hr followed by addition to PEK cells measured after 1 hr by gentian violet staining based plaque reduction assay relative to control. The class given is functional.
Data set [3] is described as follows: Cytotoxicity against PEK cells after 7 days. The class given is cell-based, Sus scrofa. Conditions: pig.
Data set [4] can be described thus: Cytotoxicity against PEK cells after 24 hrs. Conditions: pig. The class given is cell-based, Sus scrofa. In outline:
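PEK (porcine embryo kidney) cells were exposed to compound at 50 μM for 24 h and examined for cytotoxicity.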

The source made the active and inactive calls. No cut-off for these calls is given here. A value given as a limit tells only on which side of the number the result lay.

As for `CC1(C)[C@H]2CC=C(CNc3ncnc4c3ncn4[C@@H]3O[C@H](CO)[C@@H](O)[C@H]3O)[C@@H]1C2`, the EC50 in data set [1] was > 50 µM. In addition, the inhibition entry in data set [2] is “inactive”.
In the same order, the values of `CC(C)=CCC/C(C)=C/CNc1ncnc2c1ncn2[C@@H]1O[C@H](CO)[C@@H](O)[C@H]1O` are > 50 µM and “inactive”.
Turning to `OC[C@H]1O[C@@H](n2cnc3c(NCC#Cc4ccccc4)ncnc32)[C@H](O)[C@@H]1O`, the EC50 in data set [1] was > 48 µM. In data set [2], the inhibition result was “inactive”.
For the compound `C=CCC#CCNc1ncnc2c1ncn2[C@@H]1O[C@H](CO)[C@@H](O)[C@H]1O`, the EC50 in data set [1] is > 50 µM. In addition, the inhibition result in data set [2] is “inactive”.
As to `OC/C=C\CNc1ncnc2c1ncn2[C@@H]1O[C@H](CO)[C@@H](O)[C@H]1O`, the EC50 in data set [1] was > 50 µM. For the same compound, the inhibition result in data set [2] is “inactive”.
Consider `C#CCNc1ncnc2c1ncn2[C@@H]1O[C@H](CO)[C@@H](O)[C@H]1O`, for which the EC50 in data set [1] is > 50 µM. Also, the inhibition entry in data set [2] was “inactive”.
On to `CC(C)(C)[Si](C)(C)OC[C@H]1O[C@@H](n2cnc3c(NCc4ccccc4)ncnc32)[C@H](O)[C@@H]1O`, for which the EC50 in data set [1] amounted to 20 µM. Also, the inhibition at 50 µM in data set [2] worked out at 50%. In addition, the CC50 at 168 h in data set [3] is > 50 µM. The CC50 at 24 h in data set [4] is > 50 µM.
In the case of `OC[C@H]1O[C@@H](n2cnc3c(NCc4ccc5ccc6cccc7ccc4c5c67)ncnc32)[C@H](O)[C@@H]1O`, the EC50 in data set [1] came to 6 µM. Besides, in data set [2], the inhibition at 50 µM was 50%. In addition, the midpoint of cytotoxicity in data set [3], the CC50 at 168 h, lay at 9 µM. In addition, the CC50 at 24 h in data set [4] was > 50 µM.
On to `OC[C@H]1O[C@@H](n2cnc3c(NC(c4ccccc4)(c4ccccc4)c4ccccc4)ncnc32)[C@H](O)[C@@H]1O`, for which the EC50 in data set [1] was > 50 µM. For the same compound, the inhibition entry in data set [2] was “inactive”.
The like results for `Cn1cnc2c(ncn2[C@@H]2O[C@H](CO)[C@@H](O)[C@H]2O)c1=N` were, in that order, > 50 µM and “inactive”.
As for `C[C@@]1(O)[C@@H](CO)O[C@@H](n2ccc(N)nc2=O)[C@@H]1O`, the EC50 in data set [1] is > 50 µM. For the same compound, the inhibition entry in data set [2] was “inactive”.
The like results for `C[C@@]1(O)[C@@H](CO)O[C@@H](n2ccc(=O)[nH]c2=O)[C@@H]1O` were, in that order, > 50 µM and “inactive”.
Consider `O=C(Nc1nc2c(ncn2[C@@H]2O[C@H](CO)[C@@H](O)[C@H]2O)c(=O)[nH]1)c1ccccc1`, for which the EC50 in data set [1] is > 50 µM. In data set [2], the inhibition result was “inactive”.
Turning to `O=C(Nc1ccn(C2O[C@H](CO)[C@@H](O)[C@H]2O)c(=O)n1)c1ccccc1` (stereo partly specified), the concentration for a half-maximal effect (EC50) in data set [1] is > 50 µM. Besides, the inhibition result in data set [2] was “inactive”.
In the same order, the values of `C[n+]1cn([C@@H]2O[C@H](CO)[C@@H](O)[C@H]2O)c2nc(N)nc([O-])c21` are > 50 µM and “inactive”.
With `c1ccc(CNc2ncnc3[nH]cnc23)cc1` [6-BENZYLAMINOPURINE], in data set [1], the EC50 was > 50 µM. In data set [2], the inhibition entry was “inactive”.
`CC(C)[Si](OC[C@H]1O[C@@H](n2cnc3c(NCc4ccccc4)ncnc32)[C@H](O)[C@@H]1O)(C(C)C)C(C)C`: in data set [1], the EC50 was found to be 5 µM. In addition, in data set [2], the inhibition at 50 µM was found to be 50%. The CC50 at 168 h in data set [3] is > 50 µM. In data set [4], the CC50 at 24 h is > 50 µM.
`OC[C@H]1O[C@@H](n2cnc3c(NC/C=C/c4ccccc4)ncnc32)[C@H](O)[C@@H]1O`: the EC50 in data set [1] was > 50 µM. Besides, the inhibition entry in data set [2] was “inactive”.
Turning to `OC[C@H]1O[C@@H](n2cnc3c(NCc4ccc5ccccc5c4)ncnc32)[C@H](O)[C@@H]1O`, in data set [1], the EC50 was > 50 µM. Further, in data set [2], the inhibition result is “inactive”.
As for `OC[C@H]1O[C@@H](n2cnc3c(NCc4ccccc4)ncnc32)[C@H](O)[C@@H]1O` [N6-BENZYLADENOSINE], the EC50 in data set [1] was > 50 µM. In addition, the inhibition result in data set [2] was “inactive”. In addition, the half-maximal cytotoxic concentration (CC50) at 168 h in data set [3] is > 50 µM. For the same compound, the CC50 at 24 h in data set [4] is > 50 µM.
`OC[C@H]1O[C@@H](n2cnc3c(NC4CCCCC4)ncnc32)[C@H](O)[C@@H]1O`: the EC50 in data set [1] is > 50 µM. The inhibition result in data set [2] was “inactive”.
The like results for `Cc1cn([C@@H]2O[C@H](CO)[C@@](C)(O)[C@H]2O)c(=O)[nH]c1=O` were, in that order, > 50 µM and “inactive”.
In the same order, the values of `CC(C)C(=O)Nc1nc2c(ncn2[C@@H]2O[C@H](CO)[C@@H](O)[C@H]2O)c(=O)[nH]1` are > 50 µM and “inactive”.
`O[C@@H]1[C@H](O)[C@@H](COC(c2ccccc2)(c2ccccc2)c2ccccc2)O[C@H]1n1cnc2c(NCc3ccccc3)ncnc21`: the EC50 in data set [1] worked out at 2 µM. In addition, the inhibition at 50 µM in data set [2] stood at 50%. The compound further yielded a CC50 at 168 h in data set [3] of 9 µM. In data set [4], the CC50 at 24 h is > 50 µM.
Regarding `c1ccc(CNc2ncnc3nc[nH]c23)cc1` [6-BENZYLAMINOPURINE], the CC50 at 168 h in data set [3] was > 50 µM. Also, in data set [4], the CC50 at 24 h was > 50 µM.
With `OC[C@H]1O[C@@H](n2cnc3c(NCc4c5ccccc5cc5ccccc45)ncnc32)[C@H](O)[C@@H]1O`, the EC50 in data set [1] is 15 µM. In addition, in data set [2], the inhibition at 50 µM turned out to be 50%. In addition, the half-maximal cytotoxic concentration (CC50) at 168 h in data set [3] was > 50 µM. Moreover, the CC50 at 24 h in data set [4] was > 50 µM.
`CC(C)=CCNc1ncnc2c1ncn2[C@@H]1O[C@H](CO)[C@@H](O)[C@H]1O` [RIBOPRINE]: in data set [1], the concentration giving a half-maximal response (EC50) is > 50 µM. The inhibition entry in data set [2] was “inactive”.
The like results for `CNc1ncnc2c1ncn2[C@@H]1O[C@H](CO)[C@@H](O)[C@H]1O` were, in that order, > 50 µM and “inactive”.
As to `C=C(C)[C@@H]1CC=C(CNc2ncnc3c2ncn3[C@@H]2O[C@H](CO)[C@@H](O)[C@H]2O)CC1`, the concentration giving a half-maximal response (EC50) in data set [1] is > 50 µM. Also, the inhibition result in data set [2] was “inactive”.
In the same order, the values of `OC[C@H]1O[C@@H](n2cnc3c(NCc4ccco4)ncnc32)[C@H](O)[C@@H]1O` [KINETIN RIBOSIDE] are > 50 µM and “inactive”.
In the same order, the values of `C[C@@]1(O)[C@@H](CO)O[C@@H](n2cnc3c(=O)[nH]c(N)nc32)[C@@H]1O` are > 50 µM and “inactive”.
The like results for `CC(C)=CCC/C(C)=C\CNc1ncnc2c1ncn2[C@@H]1O[C@H](CO)[C@@H](O)[C@H]1O` were, in that order, > 50 µM and “inactive”.
